Published values collected from several papers.
Lines come from different studies, so protocols differ.
Target: Activin receptor type-1-like (ACVRL1, Homo sapiens, UniProt P37023)

SMILES | assay | setting | remaining binding
C=CC(=O)N1CCC(C(=O)NCC(=O)N2CCN(c3nc(-c4cnc(N)nc4C(F)F)nc(N4CCOCC4)n3)CC2)CC1 | binding, competition with immobilised ligand | 1 µM | 92%
CC1CCCN1c1nccc(-c2cnn3ncccc23)n1 (stereo not shown) | binding | 1 µM | 89%
Cc1cc(C)c(-n2ccn3nc(-c4cccnc4)cc23)cc1NC(=O)c1cc(C#N)cc(S(F)(F)(F)(F)F)c1 | binding, competition with immobilised ligand | 0.1 µM | 78.9%
F[C@@H]1CCN(c2nccc(-c3cnn4ncccc34)n2)C1 | binding | 1 µM | 88%
O=C(c1ccc(Nc2ncc(Cl)c(-c3cc4ccccc4s3)n2)cc1)N1CCC(N2CCCC2)CC1 | binding, competition with immobilised ligand | 1 µM | 100%
CN(C)c1nccc(-c2cnn3ncccc23)n1 | binding | 1 µM | 100%
CN(C)CC#Cc1ccc(OCCCc2sc(N3CCc4cccc(C(=O)Nc5nc6ccccc6s5)c4C3)nc2C(=O)O)c(F)c1 | binding, competition with immobilised ligand | 1 µM | 82%
O=C(Nc1c[nH]nc1C(=O)NC1CCNCC1)c1cc(F)cc(F)c1 | binding, competition with immobilised ligand | 1 µM | 94%
CC1=C(C#N)[C@@H](c2ccc3[nH]nc(C)c3c2)C(C#N)=C(c2ccc(Cl)cc2)N1 | binding, competition with immobilised ligand | 1 µM | 79%
c1cncc(-c2cccc(Nc3nccc(NC4CCCCC4)n3)c2)c1 | binding, competition with immobilised ligand | 10 µM | 52%
FC(F)(F)Oc1cccc(-c2cnc3ccc(-c4ccncc4)nn23)c1 | cell-free assay, competition with immobilised ligand | 5 µM | 85%
O=C(NCCCN1CCOCC1)c1ccc(Nc2nccc(-c3cc4ccccc4s3)n2)cc1 | binding, competition with immobilised ligand | 1 µM | 100%
COc1cc(-c2cn(C3CCc4c(F)cccc4N(CC(F)(F)F)C3=O)nn2)ccc1-n1cnc(C)c1 (stereo not shown) | cell-free assay, competition with immobilised ligand | 1 µM | 100%
CN(c1nccc(-c2cnn3ncccc23)n1)C1CC1 | binding | 1 µM | 76%
COc1cnc(Nc2cccc(S(N)(=O)=O)c2)nc1N1CCN(c2ccccc2)C(=O)C1 | binding, competition with immobilised ligand | 1 µM | 95%
Nc1ncc2c(n1)-c1c([nH]c3ccc(C#CC4CC4)cc13)CCCC2 | binding, competition with immobilised ligand | 1 µM | 100%
N[C@@H]1CCN(c2nccc(-c3cnn4ncccc34)n2)C1 | binding | 1 µM | 100%
O=C(c1ccc(Nc2ncc(Cl)c(-c3ccc(Cl)s3)n2)cc1)N1CCC(N2CCCC2)CC1 | binding, competition with immobilised ligand | 1 µM | 100%
CS(=O)(=O)c1cc(C2(NC(=O)c3cncc4c3cnn4-c3ccc(F)cc3)CC2)ccn1 | cell-free assay, competition with immobilised ligand | 1 µM | 100%
c1cnn2ncc(-c3ccnc(N4CCC45COC5)n3)c2c1 | binding | 1 µM | 100%
FC(F)(F)c1ccc2c(c1)nc(-c1cccnc1)n2C1CC1 | cell-free assay, competition with immobilised ligand | 1 µM | 100%
COc1ncc2cc3ccccc3nc2c1C#N | binding, competition with immobilised ligand | 5 µM | 93%
